In general, inhibition refers to how much of the control response was suppressed. High values mean strong suppression, low ones little suppression.

Drawing on ChEMBL document CHEMBL1138253, “Cytotoxic and apoptotic activities of novel amino analogues of boswellic acids” (2007), this text covers inhibition for 23 compounds.

Holding throughout (format): functional
For one experiment, the system named is SW-620. Nature of the experiment: Cytotoxicity against human SW620 cells at 10 uM after 48 hrs. As to conditions: SW-620, 48 h. The method, boiled down: (§1)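 SRB growth assay. DMSO stock (1 × 10^-2 M) diluted in RPMI-1640 (2 mM glutamine, pH 7.4, 10% FCS, antibiotics). Trypsinized subconfluent cells with >97% viability (trypan blue) seeded at 10^5 cells/ml and grown 24 h, then exposed to compound 48 h at 37 °C, 5% CO2. Fixed with TCA at 4 °C for 1 h, stained with 0.4% SRB, solubilized in 0.01 M Tris pH 10.4, OD read at 540 nm. Run in triplicate; mean of three experiments.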

The subject of a further experiment is DU-145. Description: Cytotoxicity against human DU145 cells at 10 uM after 48 hrs. As to conditions: DU-145, 48 h. A digest of the protocol:
as §1

In the next experiment the test system is MCF7. Description: Cytotoxicity against human MCF7 cells at 10 uM after 48 hrs. As to conditions: MCF7, 48 h. The method, boiled down: as §1
Experiment [1] in a line: Cytotoxicity against human 502713 cells at 10 uM after 48 hrs. As to conditions: Homo sapiens, 502713, 48 h. A digest of the protocol: as §1
In another experiment the test system is HT-29. Description: Cytotoxicity against human HT29 cells at 10 uM after 48 hrs. As to conditions: HT-29, 48 h. The method, boiled down:
as §1

Consider `CC(=O)O[C@H]1C(=O)[C@@]2(C)[C@H]([C@H](OC(=O)c3ccccc3)[C@]3(O)C[C@H](OC(=O)[C@H](O)[C@@H](NC(=O)c4ccccc4)c4ccccc4)C(C)=C1C3(C)C)[C@]1(OC(C)=O)CO[C@@H]1C[C@@H]2O` [PACLITAXEL], for which the inhibition at 10 µM in the experiment on SW-620 was found to be 41%; in the experiment on DU-145, 53%; in the experiment with MCF7, 46%; in experiment [1], 26%; with HT-29, 76%.
Consider `CC(=O)N[C@@]1(C)[C@@H](OC(C)=O)CC[C@@]2(C)[C@H]1CC[C@]1(C)[C@@H]2CC=C2[C@@H]3[C@@H](C)[C@H](C)CC[C@]3(C)CC[C@]21C`, for which the inhibition at 10 µM in the experiment on SW-620 was found to be 43%; in the experiment on DU-145, 6%; with MCF7, 2%; in experiment [1], 0%; in the experiment on HT-29 it was 27%.
The corresponding values for `C[C@H]1[C@H](C)CC[C@]2(C)CC[C@]3(C)C(=CC[C@@H]4[C@@]5(C)CC[C@H](O)[C@](C)(C(=O)O)[C@@H]5CC[C@]43C)[C@H]12` are 15%, 1%, 18%, 18% and 11%.
The corresponding values for `CC(=O)O[C@@H]1CC[C@@]2(C)[C@@H](CC[C@]3(C)[C@@H]2C(=O)C=C2[C@@H]4[C@@H](C)[C@H](C)CC[C@]4(C)CC[C@]23C)[C@@]1(C)C(=O)O` [AKBA] are 2%, 10%, 12%, 8% and 24%.
The corresponding values for `C[C@H]1[C@H](C)CC[C@]2(C)CC[C@]3(C)C(=CC[C@@H]4[C@@]5(C)CC[C@@H](O)[C@](C)(C(=O)O)[C@@H]5CC[C@]43C)[C@H]12` [BOSWELLIC ACID] are 2%, 0%, 18%, 24% and 15%.
Consider `COC(=O)[C@@]1(C)C(=O)CC[C@]2(C)[C@H]3C(=O)C=C4[C@@H]5[C@@H](C)[C@H](C)CC[C@]5(C)CC[C@@]4(C)[C@]3(C)CC[C@@H]12`, for which the inhibition at 10 µM in the experiment on SW-620 amounted to 2%; with DU-145, 13%; in the experiment with MCF7, 3%; in experiment [1] it was 20%; in the experiment on HT-29, 5%.
With `CCCC(=O)N[C@]1(C)[C@@H]2CC[C@]3(C)[C@H](CC=C4[C@@H]5[C@@H](C)[C@H](C)CC[C@]5(C)CC[C@]43C)[C@@]2(C)CC[C@H]1OC(=O)CCC`, the inhibition at 10 µM with SW-620 came out at 0%; in the experiment with DU-145 it was 0%; in the experiment with MCF7 it was 0%; in experiment [1], 7%; in the experiment on HT-29, 0%.
For `CC(=O)O[C@H]1CC[C@@]2(C)[C@@H](CC[C@]3(C)[C@@H]2C(=O)C=C2[C@@H]4[C@@H](C)[C@H](C)CC[C@]4(C)CC[C@]23C)[C@@]1(C)C(=O)O`, the inhibition at 10 µM is 0% with SW-620; 0% with DU-145; 21% in the experiment with MCF7; 23% in experiment [1]; 19% in the experiment with HT-29.
For `COC(=O)[C@]1(C)[C@@H]2CC[C@]3(C)[C@H](C(=O)C=C4[C@@H]5[C@@H](C)[C@H](C)CC[C@]5(C)CC[C@]43C)[C@@]2(C)CC[C@@H]1O`, the inhibition at 10 µM in the experiment with SW-620 was found to be 11%; in the experiment with DU-145, 0%; in the experiment with MCF7, 0%; in experiment [1], 10%; in the experiment with HT-29, 3%.
`COC(=O)[C@@]1(C)[C@H](O)CC[C@@]2(C)[C@H]1CC[C@]1(C)[C@@H]2CC=C2[C@@H]3[C@@H](C)[C@H](C)CC[C@]3(C)CC[C@]21C`: the inhibition at 10 µM with SW-620 came to 0%; with DU-145, 13%; in the experiment on MCF7 it was 1%; in experiment [1], 23%; in the experiment on HT-29, 0%.
On to `C[C@H]1[C@H](C)CC[C@]2(C)CC[C@]3(C)C(=CC(=O)[C@@H]4[C@@]5(C)CC[C@@H](O)[C@](C)(C(=O)O)[C@@H]5CC[C@]43C)[C@H]12` [11-KETO BOSWELLIC ACID], for which the inhibition at 10 µM with SW-620 stood at 7%; in the experiment on DU-145, 0%; with MCF7, 0%; in experiment [1] it was 0%; in the experiment with HT-29 it was 7%.
Turning to `CCCC(=O)N[C@@]1(C)[C@@H](OC(=O)CCC)CC[C@@]2(C)[C@H]1CC[C@]1(C)[C@@H]2CC=C2[C@@H]3[C@@H](C)[C@H](C)CC[C@]3(C)CC[C@]21C`, the inhibition at 10 µM worked out at 21% in the experiment with SW-620; 0% in the experiment on DU-145; 0% in the experiment with MCF7; 14% in experiment [1]; 0% in the experiment on HT-29.
In the case of `CO[C@@]12[C@H](COC(N)=O)C3=C(C(=O)C(C)=C(N)C3=O)N1C[C@@H]1N[C@@H]12` [MITOMYCIN], the inhibition at 10 µM was 67% in the experiment with SW-620; 56% with DU-145; 78% in the experiment with MCF7; 84% in experiment [1]; 63% with HT-29.
The corresponding values for `COC(=O)[C@]1(C)[C@@H]2CC[C@]3(C)[C@H](CC=C4[C@@H]5[C@@H](C)[C@H](C)CC[C@]5(C)CC[C@]43C)[C@@]2(C)CC[C@@H]1O` are 12%, 0%, 0%, 9% and 0%.
The corresponding values for `CC(=O)O[C@@H]1CC[C@@]2(C)[C@@H](CC[C@]3(C)[C@@H]2CC=C2[C@@H]4[C@@H](C)[C@H](C)CC[C@]4(C)CC[C@]23C)[C@@]1(C)C(=O)O` are 5%, 0%, 0%, 20% and 36%.
As to `CC(=O)O[C@H]1CC[C@@]2(C)[C@@H](CC[C@]3(C)[C@@H]2CC=C2[C@@H]4[C@@H](C)[C@H](C)CC[C@]4(C)CC[C@]23C)[C@@]1(C)N=C=O`, the inhibition at 10 µM worked out at 6% in the experiment with SW-620; 18% in the experiment with DU-145; 50% with MCF7; 3% in experiment [1]; 2% in the experiment with HT-29.
`C[C@H]1[C@H](C)CC[C@]2(C)CC[C@]3(C)C(=CC[C@@H]4[C@@]5(C)CC[C@H](O)[C@](C)(N)[C@@H]5CC[C@]43C)[C@H]12`: the inhibition at 10 µM with SW-620 was determined as 63%; with DU-145, 16%; in the experiment with MCF7 it was 0%; in experiment [1], 23%; in the experiment on HT-29 it was 51%.
Consider `COC(=O)[C@@]1(C)C(=O)CC[C@]2(C)[C@H]3CC=C4[C@@H]5[C@@H](C)[C@H](C)CC[C@]5(C)CC[C@@]4(C)[C@]3(C)CC[C@@H]12`, for which the inhibition at 10 µM came out at 3% with SW-620; 12% in the experiment with DU-145; 0% in the experiment on MCF7; 27% in experiment [1]; 12% in the experiment with HT-29.
As to `CC(=O)N[C@]1(C)[C@@H]2CC[C@]3(C)[C@H](CC=C4[C@@H]5[C@@H](C)[C@H](C)CC[C@]5(C)CC[C@]43C)[C@@]2(C)CC[C@H]1OC(C)=O`, the inhibition at 10 µM in the experiment with SW-620 was 0%; with DU-145, 8%; in the experiment with MCF7, 57%; in experiment [1] it was 7%; in the experiment with HT-29 it was 0%.
For `C[C@H]1[C@H](C)CC[C@]2(C)CC[C@]3(C)C(=CC(=O)[C@@H]4[C@@]5(C)CC[C@H](O)[C@](C)(C(=O)O)[C@@H]5CC[C@]43C)[C@H]12`, the inhibition at 10 µM with SW-620 was 1%; in the experiment on DU-145, 3%; in the experiment on MCF7, 16%; in experiment [1] it was 27%; with HT-29, 0%.
The corresponding values for `CC(=O)O[C@@H]1CC[C@@]2(C)[C@@H](CC[C@]3(C)[C@@H]2CC=C2[C@@H]4[C@@H](C)[C@H](C)CC[C@]4(C)CC[C@]23C)[C@@]1(C)N=C=O` are 0%, 0%, 30%, 0% and 22%.
In the case of `CCC(=O)N[C@]1(C)[C@@H]2CC[C@]3(C)[C@H](C(=O)C=C4[C@@H]5[C@@H](C)[C@H](C)CC[C@]5(C)CC[C@]43C)[C@@]2(C)CC[C@H]1OC(=O)CC`, the inhibition at 10 µM in the experiment on SW-620 was 0%; in the experiment with DU-145, 0%; with MCF7, 4%; in experiment [1], 24%; with HT-29, 0%.
As to `CCC(=O)N[C@]1(C)[C@@H]2CC[C@]3(C)[C@H](CC=C4[C@@H]5[C@@H](C)[C@H](C)CC[C@]5(C)CC[C@]43C)[C@@]2(C)CC[C@H]1OC(=O)CC`, the inhibition at 10 µM amounted to 0% in the experiment on SW-620; 8% in the experiment on DU-145; 35% with MCF7; 9% in experiment [1]; 0% in the experiment with HT-29.
